Bioassay records deposited in PubChem BioAssay by several laboratories.
LANA-H2B inh: blocks KSHV LANA binding to histone H2A/H2B; Q9QR71; cell-free LANA-H2A/H2B peptide, fluorescence polarization; inhibition, % (concentration not given with the values); 320,000 tested, 0.6% active; AID 2629; in the data active = inhibition mostly above about 10%, no sharp cut-off; inactive = mostly below about 6.7%
HDAC3 inh: inhibitors of human histone deacetylase 3; O15379; recombinant HDAC3, fluorogenic peptide/trypsin coupled, fluorescence; inhibition, % at 8.3 µM; 320,000 tested, 0.15% active; in the data active = inhibition above about 26%, passing the limit was not always enough; inconclusive = no clear call, values can overlap the other calls
Arr AP2 block: blocks beta-arrestin peptide binding to AP2 adaptin; FITC-arrestin peptide / GST-AP2 beads, flow cytometry; AP2 beta2 appendage carries R879A mutation; inhibition, % at 10 µM; 340,000 tested, 0.31% active;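 active = inhibition above a set limit, near 3 SD of compounds lacking own fluorescence, cut at about 54% in these data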;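 also: plate controls were DMSO wells for no effect and 5 µM unlabelled arrestin peptide for full effect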
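System: GST-AP2 R879A bound to glutathione beads, E. coli-expressed. Also added: 50 nM FITC-arrestin peptide. Schedule: compound with beads 12 min RT, then probe 1 h RT. Signal: bead flow cytometry, FITC channel. Read-out basis: percent response.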
Pemphigus Ab inh: inhibitors of pemphigus antibody binding to human desmoglein-3 | P32926 | DSG3-coupled beads, scFv-anti-DSG3-GFP binding, flow cytometry; hits give low values | binding (percent of control), % at 10 µM | 310,000 tested, 0.48% active;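 active = binding more than 3 SD below its plate's average and above zero; inconclusive = below that plate limit but binding exactly zero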;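 also: hits lower antibody fragment binding to DSG3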
Target sequence (P32926 whole entry, looked up, the tested form may be a part): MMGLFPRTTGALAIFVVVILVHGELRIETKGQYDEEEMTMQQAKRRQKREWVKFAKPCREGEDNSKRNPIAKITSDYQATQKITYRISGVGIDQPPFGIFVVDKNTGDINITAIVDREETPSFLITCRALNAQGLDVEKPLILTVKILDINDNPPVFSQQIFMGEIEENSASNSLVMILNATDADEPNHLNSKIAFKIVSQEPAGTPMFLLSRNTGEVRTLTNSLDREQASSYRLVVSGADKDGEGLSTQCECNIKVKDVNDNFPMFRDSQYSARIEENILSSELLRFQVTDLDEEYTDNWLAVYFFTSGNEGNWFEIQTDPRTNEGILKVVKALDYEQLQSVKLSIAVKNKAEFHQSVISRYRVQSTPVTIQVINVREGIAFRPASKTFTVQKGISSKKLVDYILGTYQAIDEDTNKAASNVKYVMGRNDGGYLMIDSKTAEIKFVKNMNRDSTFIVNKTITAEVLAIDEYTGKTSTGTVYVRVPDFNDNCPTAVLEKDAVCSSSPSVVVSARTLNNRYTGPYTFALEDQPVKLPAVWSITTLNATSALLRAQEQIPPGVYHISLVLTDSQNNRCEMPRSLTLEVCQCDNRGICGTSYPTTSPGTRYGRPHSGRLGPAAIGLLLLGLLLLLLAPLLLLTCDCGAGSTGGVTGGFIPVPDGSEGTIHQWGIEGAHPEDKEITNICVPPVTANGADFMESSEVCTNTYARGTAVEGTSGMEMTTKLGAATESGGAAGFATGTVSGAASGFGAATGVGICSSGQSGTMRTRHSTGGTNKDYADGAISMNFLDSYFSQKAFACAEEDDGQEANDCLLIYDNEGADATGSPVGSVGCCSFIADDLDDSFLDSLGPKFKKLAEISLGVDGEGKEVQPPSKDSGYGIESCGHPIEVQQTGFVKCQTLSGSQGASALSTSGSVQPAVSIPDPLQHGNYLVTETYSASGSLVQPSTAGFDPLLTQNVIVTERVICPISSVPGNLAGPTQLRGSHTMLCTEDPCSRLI
T cell HTS: modulates CD8 T cell binding to vesicles | 2C CD8+ T cell-vesicle binding, flow cytometry; hits give low values | response (vesicle binding), % at 7 µM | 330,000 tested, 0.068% active;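 active = response, share of CD8 T cells binding vesicles, and their 90th percentile fluorescence all below set limits, cut at about 80% in these data, passing the limit was not always enough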;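 also: values below 100% mean blocked vesicle binding to the CD8+ T cells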
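Material: 2C TCR transgenic mouse naive CD8+ T cells, MACS-purified. Also added: QL9-charged Drosophila Ld/ICAM-1/B7-1 vesicles. Timing: binding 1.5 h at 37 °C. Measured by: high-throughput flow cytometry with anti-B7-1 and anti-CD8 staining. Read-out: percent CD8+ FL2 mean versus row control. Controls: Unloaded micro-vesicles (low), QL9 vesicles with 0.7% DMSO (high).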
* hit, by the source's call; i = inactive; ? = inconclusive; / = no result shown; + = active, no number. Hits are enriched below; roughly 1.5% of the tested compounds scored in any of these assays.

SMILES | LANA-H2B inh | HDAC3 inh | Arr AP2 block | Pemphigus Ab inh | T cell HTS
Cc1ccc(C(=O)NCC(=O)Nc2ccc(Cl)cc2)s1 | -3 | 11 | 11 | 123 | 308
COc1ccc(/C=N/NC(=O)c2ccc(CSc3nc(C)cc(C)n3)cc2)cc1O | -1 | 6 | 9 | 101 | 393
CC(=O)NNC(=S)NC(=O)C(c1ccccc1)c1ccccc1 | -1 | 5 | -19 | 100 | 212
Cc1ccc(-c2cc(C(=O)NCc3ccc4c(c3)OCO4)[nH]n2)c(O)c1C | -1 | 6 | -15 | 102 | 530
Cc1ccc(C(=O)n2nnc3ccccc32)cc1[N+](=O)[O-] | -3 | / | 54 | 102 | 259
Cc1ccc(-c2cc(C(=O)Nc3cccnc3)c3ccccc3n2)o1 | 0 | ? | 11 | 81* | 236
CCc1nnc2n1N=C(c1ccc(Cl)cc1)CS2 | 0 | 2 | 3 | 104 | 155
CCCOc1ccc(C(=O)CCC(=O)NNC(=O)c2cccs2)cc1 | -3 | -4 | -7 | / | 352
CCOC(=O)c1[nH]c2c(c1-c1ccccc1)C(=O)CC(c1ccc(OC)c(OC)c1)C2 (stereo not drawn) | 0 | -1 | 2 | 105 | 414
COCc1c(C(=O)NCC(c2ccco2)N2CCCC2)oc2ccccc12 (stereo not drawn) | / | / | / | 107 | /
COc1ccccc1C/C(N)=N/OC(=O)COc1cccc(C)c1C | + | 4 | 24 | 108 | 112
CCCC[C@@H]1CN=C(N)N1CC(C)(C)C | -3 | -1 | 5 | 105 | 487
CC1CCN(CCCNC(=O)c2cc3c(=O)n(C)c4ccccc4c3n2C)CC1 | 3 | -10 | -1 | 108 | 95
O=C(NCc1ccco1)c1ccc(Cl)nc1 | -2 | / | 23 | 78* | 381
COc1ccc2ccccc2c1/C=N/NC(=O)c1sc(N)c(C#N)c1C | + | -2 | -2 | 91 | 232
Cc1cccc(CNC(=O)C2CCC(=O)N(C3CCCCCC3)C2)c1 (stereo not drawn) | -7 | -5 | -8 | 107 | 177
CCc1ccc(C(=O)Nc2ccc(S(=O)(=O)Nc3nc(C)cc(C)n3)cc2)o1 | 4 | 4 | -2 | 35* | 149
CCc1ccc(CNC(=O)CN2C(=O)COc3ccccc32)cc1 | 12* | -3 | 8 | 101 | 159
CCOC(=O)C1=C(c2ccccc2)NC(=O)NC1c1cc(Br)c(O)c(OC)c1 (stereo not drawn) | 8 | 4 | -4 | 114 | 559
c1cc(N2CCCCC2)nc(N2CCCCC2)n1 | / | / | -13 | 91 | /
Cc1cc(C)cc(OCC(=O)OCC(=O)NCCC2=CCCCC2)c1 | 1 | -8 | -2 | -9.8* | 111
COc1ccc(CNC(=O)CN(c2ccc(C(C)C)cc2)S(=O)(=O)c2c(C)noc2C)cc1 | 14* | 6 | 6 | 121 | 120
Cc1ccc(OCCNC(=O)c2ccccc2N)cc1 | -1 | -9 | 10 | 46* | 99
CC(C)(Cc1ccccc1)/[N+]([O-])=C\c1ccc(C(F)(F)F)cc1 | -3 | 3 | 10 | 97 | 649
O=CC(O)C1OC(=O)C(O)C1O (stereo not drawn) | / | / | 4 | 86* | /
SMILES | LANA-H2B inh | HDAC3 inh | Arr AP2 block | Pemphigus Ab inh | T cell HTS
O=C(CN1CCN(Cc2ccccc2Cl)CC1)N/N=C/C=C/c1ccco1 | -3 | 11 | 29 | 101 | 424
COc1ccccc1NC(=O)CSc1nnnn1Cc1ccccc1 | -3 | 3 | 25 | 116 | 720
Cc1ccc(SCCCCN2CCNCC2)cc1 | 18* | 4 | 4 | 95 | 279
Cc1c(C(=O)N2CCN(S(=O)(=O)c3cc(F)ccc3F)CC2)oc2ccccc12 | 0 | -1 | 6 | / | 171
COc1ccc(F)cc1S(=O)(=O)NC1CCCC1 | 82* | -2 | 9 | 102 | 371
CCOc1ccc(NC(=O)CN(C)C(=O)c2ccc(=O)[nH]c2)cc1OCC | -2 | 3 | 0 | / | 257
Nc1cccc2c1C(=O)N(C(=O)c1cccc(S(=O)(=O)N3CCCC3)c1)C2=O | 5 | 2 | 2 | 93 | 402
CCN(Cc1ccccc1)C(=O)CCS(=O)(=O)c1ccc2c(c1)n(C)c(=O)c(=O)n2C | 5 | 5 | 1 | 97 | i
COc1ccc(NC(=O)Nc2ccccc2SC)c(OC)c1 | 4 | -1 | -4 | -6.3* | 332
CCN(CC(=O)Nc1ccccc1C(F)(F)F)C(=O)CCc1ccccc1 | -4 | -2 | 20 | 103 | 459
COc1ccc(-c2nc(CSCC(=O)NC3CCN(Cc4ccccc4)CC3)c(C)o2)cc1OC | 7 | 0 | 9 | 109 | 266
CCc1noc(C)c1C(=O)NNC(=O)c1ccccc1 | 97* | -3 | 3 | 105 | 419
COc1ccc(CC(=O)Nc2cccc(C(=O)NN3C(=O)c4ccccc4C3=O)c2C)cc1 | -2 | 0 | 4 | 14* | 114
CN(C)c1ccc(/C=N/NC(=O)c2nnn(-c3nonc3N)c2COc2ccc(F)cc2)cc1 | 2 | 4 | -3 | 77* | 363
O=C(NCc1ccc(Cl)cc1)C1CCCN1C(=O)Nc1ccccc1 (stereo not drawn) | 3 | -7 | -3 | 110 | 158
CC(=O)c1c(OC(=O)c2ccc(C)cc2)c2ccccc2n1C | -4 | 11 | 20 | 121 | 503
C=CCN(CC=C)C(=O)C1CCN(S(=O)(=O)c2ccc(N3CCCC3=O)cc2)CC1 | 15* | -4 | 6 | 96 | 253
Cc1cc(C)cc(NC(=O)CCn2c(=S)[nH]c3ccccc3c2=O)c1 | 2 | 2 | 50 | / | 436
Cc1ccc(-c2nc3sc(C#N)c(N)n3c(=O)c2C#N)cc1 | -5 | -1 | 12 | 68* | 560
CCN(CC)S(=O)(=O)c1cccc(-c2nnc(SCCOc3ccccc3)o2)c1 | 7 | -3 | -7 | 65 | 726
CCC(NC(=O)c1ccc2nc(Cc3ccc(OC)cc3)oc2c1)c1ccncc1 (stereo not drawn) | 0 | 0 | -3 | 72 | 385
Cc1cc(C)nc(SCc2ccc(C(=O)N/N=C/c3ccc(C(=O)O)cc3)cc2)n1 | 0 | 2 | 7 | 27* | 272
Cc1cccc(NC(=O)CN(CC2CCCO2)C(=O)c2cc(S(=O)(=O)N(C)C)ccc2F)c1C (stereo not drawn) | -1 | -3 | -1 | 129 | 132
Cn1nc(-c2ccccc2)c2nc3ccccc3nc21 | 95* | 5 | 52 | 100 | 239
COc1ccc(-c2cc(=O)oc3cc(OCC(=O)NCCN4CCOCC4)ccc23)cc1 | 16* | 10 | 8 | 126 | 257
